Source: ChEMBL document CHEMBL1153402, “Pyrido[2,3-e]-1,2,4-triazolo[4,3-a]pyrazin-1-one as a new scaffold to develop potent and selective human A3 adenosine receptor antagonists. Synthesis, pharmacological evaluation, and ligand-receptor modeling studies” (J Med Chem, 2009)

Legend:
[1] = target: T1, Adenosine receptor A3 (Homo sapiens, UniProt P0DMS8); experiment: Antagonist activity at human adenosine A3 receptor expressed in CHO cells assessed as blockade of NECA-mediated inhibition of forskolin-stimulated cAMP accumulation; format: functional, cell-based
T1 sequence (P0DMS8 whole entry): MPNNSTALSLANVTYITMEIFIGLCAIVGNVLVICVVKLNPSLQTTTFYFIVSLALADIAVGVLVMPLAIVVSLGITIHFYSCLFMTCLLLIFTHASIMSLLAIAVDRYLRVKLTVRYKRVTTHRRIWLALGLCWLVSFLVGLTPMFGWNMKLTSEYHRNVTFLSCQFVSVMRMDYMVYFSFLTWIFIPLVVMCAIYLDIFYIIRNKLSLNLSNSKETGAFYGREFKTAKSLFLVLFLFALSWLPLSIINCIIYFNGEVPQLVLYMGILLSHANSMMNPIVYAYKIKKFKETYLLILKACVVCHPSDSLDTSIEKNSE
How it was run: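 CHO cells stably expressing hA3, plated 48 h, preincubated 15 min at 37 °C with Ro 20-1724 (20 μM) and adenosine deaminase (1 U/mL). Compound (1 nM–10 μM; DMSO stock diluted in water) added 15 min before 100 nM NECA, with 1 μM forskolin stimulation. Lysis in 0.4 N HCl; cAMP by competitive protein binding with [3H]cAMP. EC50 by sigmoid nonlinear regression; three experiments.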

[2] = species: Bos taurus; experiment: Displacement of [3H]CGS 21680 from bovine striatal membrane adenosine A2A receptor at 20 uM
How it was run: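 IC50 from five concentrations in triplicate, nonlinear regression; Ki via Cheng–Prusoff from four assays. Single-point values as percent inhibition at 20 μM.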

[3] = target: T2, Adenosine receptor A1 (Bos taurus, UniProt P28190); experiment: Displacement of [3H]DPCPX from bovine brain cortical membrane adenosine A1 receptor
T2 sequence (P28190 whole entry): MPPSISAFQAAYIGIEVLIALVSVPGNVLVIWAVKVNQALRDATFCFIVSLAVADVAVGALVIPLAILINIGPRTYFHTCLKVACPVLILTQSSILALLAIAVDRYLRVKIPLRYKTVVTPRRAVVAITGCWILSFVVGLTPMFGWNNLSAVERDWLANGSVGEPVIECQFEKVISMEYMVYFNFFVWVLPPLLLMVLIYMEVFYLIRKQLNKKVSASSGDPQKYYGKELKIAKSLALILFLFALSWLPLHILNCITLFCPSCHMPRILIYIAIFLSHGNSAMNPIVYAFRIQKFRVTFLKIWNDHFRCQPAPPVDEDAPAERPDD

[4] = target: T1, Adenosine receptor A3; experiment: Displacement of [125I]AB-MECA from human cloned adenosine A3 receptor expressed in CHO cells; format: cell-based
[5] = target: Adenosine receptor A2a (Homo sapiens, UniProt P29274); experiment: Displacement of [3H]NECA from human cloned adenosine A2A receptor expressed in CHO cells at 10 uM; format: cell-based
How it was run: (§1)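 CHO cell membranes stably expressing hA1 or hA2A; radioligands [3H]DPCPX (hA1, Kd 3 nM) and [3H]NECA (hA2A, Kd 30 nM). IC50 from five displacer concentrations in triplicate, nonlinear regression; Ki by Cheng–Prusoff; four separate assays. Single-point values as percent inhibition of specific binding at 10 μM.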

[6] = target: T3, Adenosine receptor A1 (Rattus norvegicus, UniProt P25099); experiment: Displacement of [3H]DPCPX from adenosine A1 receptor in Wistar rat brain membrane; format: cell membranes
T3 sequence (P25099 whole entry): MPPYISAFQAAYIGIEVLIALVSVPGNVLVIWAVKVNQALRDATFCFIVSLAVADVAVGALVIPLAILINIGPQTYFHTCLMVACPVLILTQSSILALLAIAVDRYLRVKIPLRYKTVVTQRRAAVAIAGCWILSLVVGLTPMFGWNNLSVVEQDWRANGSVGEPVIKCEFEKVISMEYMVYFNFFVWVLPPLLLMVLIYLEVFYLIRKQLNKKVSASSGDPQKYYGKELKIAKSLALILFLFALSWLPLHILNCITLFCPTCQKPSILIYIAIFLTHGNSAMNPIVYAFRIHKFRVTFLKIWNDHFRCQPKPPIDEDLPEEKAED
How it was run: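 Nonspecific binding defined with 20 μM R-PIA. Filtration on GF/C filters. IC50 by nonlinear regression over five displacer concentrations in triplicate; Ki via Cheng–Prusoff.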

[7] = target: Adenosine receptor A2a (Rattus norvegicus) (UniProt P30543); experiment: Displacement of [3H]CGS21680 adenosine A2A receptor in Wistar rat brain membrane at 10 uM; format: cell membranes
[8] = target: T4, Adenosine receptor A3 (Rattus norvegicus) (UniProt P28647); experiment: Displacement of [125I]AB-MECA from Wistar rat adenosine A3 receptor expressed in HEK293/EBNA cells by gamma-scintillation spectrometry at 1 uM; format: cell-based
T4 sequence (whole entry): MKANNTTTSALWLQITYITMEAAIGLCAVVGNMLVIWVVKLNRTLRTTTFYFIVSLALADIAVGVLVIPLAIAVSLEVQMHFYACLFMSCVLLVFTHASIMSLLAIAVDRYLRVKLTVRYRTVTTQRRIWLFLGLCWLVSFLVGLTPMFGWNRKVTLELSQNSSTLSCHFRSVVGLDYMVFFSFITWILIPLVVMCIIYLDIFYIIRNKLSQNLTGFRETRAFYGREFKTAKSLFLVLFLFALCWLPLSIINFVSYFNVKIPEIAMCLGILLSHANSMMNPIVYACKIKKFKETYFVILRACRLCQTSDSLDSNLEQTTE

[9] = test system: Hippocampus; experiment: Neuroprotective effect against 30-mins oxygen-glucose deprivation triggered neuronal injury in Wistar rat hippocampus CA1 region assessed as delay in anoxic depolarization latency at 10 nM relative to control; format: functional
How it was run: (§2)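 Rat hippocampal slices; CA1 stratum radiatum stimulated (80 μs, 0.066 Hz) with fEPSP at 40–50% of maximum, amplitude expressed as percent of 5 min pre-OGD baseline. OGD: glucose-free aCSF gassed 95% N2/5% CO2 for 7 or 30 min, then reperfusion with oxygenated glucose aCSF. Compound 10 nM (DMSO stock diluted in aCSF) applied 15 min before, during and 5 min after OGD. Anoxic depolarization recorded as negative dc shift, latency from OGD onset; unpaired two-tailed t test.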

[10] = target: T5, Adenosine receptor A1 (Homo sapiens) (UniProt P30542); experiment: Displacement of [3H]DPCPX from human cloned adenosine A1 receptor expressed in CHO cells at 10 uM; format: cell-based; how it was run: as §1
T5 sequence (whole entry): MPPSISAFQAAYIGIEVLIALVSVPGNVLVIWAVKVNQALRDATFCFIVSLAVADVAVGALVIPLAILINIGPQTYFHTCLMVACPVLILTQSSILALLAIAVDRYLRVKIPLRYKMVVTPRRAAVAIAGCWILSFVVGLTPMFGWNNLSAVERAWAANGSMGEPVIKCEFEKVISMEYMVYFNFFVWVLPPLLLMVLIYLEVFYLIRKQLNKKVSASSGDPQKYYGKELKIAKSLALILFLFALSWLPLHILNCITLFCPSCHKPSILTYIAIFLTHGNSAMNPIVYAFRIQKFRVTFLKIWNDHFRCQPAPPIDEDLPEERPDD

[11] = test system: Hippocampus; experiment: Neuroprotective effect against 7-mins oxygen-glucose deprivation triggered neuronal injury in Wistar rat hippocampal CA1 region assessed as recovery of field excitatory post synaptic potential at 10 nM relative to control; format: functional; how it was run: as §2

Sequence of Adenosine receptor A2a (Rattus norvegicus) (P30543 whole entry): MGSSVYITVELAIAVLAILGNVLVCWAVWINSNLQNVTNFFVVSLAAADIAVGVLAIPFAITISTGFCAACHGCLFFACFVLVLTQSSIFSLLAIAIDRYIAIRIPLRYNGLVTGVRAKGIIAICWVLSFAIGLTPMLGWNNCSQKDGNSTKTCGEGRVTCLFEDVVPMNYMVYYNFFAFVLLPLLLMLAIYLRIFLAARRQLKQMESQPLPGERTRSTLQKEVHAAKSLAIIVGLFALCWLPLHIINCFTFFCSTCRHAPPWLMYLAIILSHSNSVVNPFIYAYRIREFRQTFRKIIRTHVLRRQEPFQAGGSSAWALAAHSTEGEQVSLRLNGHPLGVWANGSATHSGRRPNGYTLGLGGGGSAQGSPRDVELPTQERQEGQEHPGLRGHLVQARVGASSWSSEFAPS
Sequence of Adenosine receptor A2a (P29274 whole entry): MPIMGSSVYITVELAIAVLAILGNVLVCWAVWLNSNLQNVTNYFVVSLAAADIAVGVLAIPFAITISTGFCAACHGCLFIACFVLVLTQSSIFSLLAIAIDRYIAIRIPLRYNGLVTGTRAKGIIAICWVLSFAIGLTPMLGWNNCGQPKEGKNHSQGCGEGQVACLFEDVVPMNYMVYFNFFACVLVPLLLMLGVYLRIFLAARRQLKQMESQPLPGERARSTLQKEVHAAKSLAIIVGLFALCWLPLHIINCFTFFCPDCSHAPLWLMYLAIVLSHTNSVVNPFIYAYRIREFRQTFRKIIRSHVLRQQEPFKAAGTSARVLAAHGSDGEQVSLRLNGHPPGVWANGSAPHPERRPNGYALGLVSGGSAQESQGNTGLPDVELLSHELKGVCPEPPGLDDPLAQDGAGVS

COc1ccc(-n2nc3c(NC(=O)c4ccccc4)nc4ncccc4n3c2=O)cc1
EC50 [1]: 36.3 nM
Activity [2]: 7%
Ki [3]: 355 nM
Ki [4]: 4.54 nM
Activity [5]: 27%
Ki [6]: 587 nM
Activity [7]: 34%
Activity [8]: 0%
Activity [9]: 8.9
Activity [10]: 38%
Activity [11]: 77.6%
